In brackets after ≈: the same amount, converted by molar mass. Activity calls are given as the source filed them. No cut-off for these calls is given here.

Series [1] has as its system Schistosoma mansoni. Nature of the series: Antischistosomal activity against Schistosoma mansoni assessed as parasite killing after 2 hrs. It counts as functional, organism-based. The essentials:
(§1)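 Cultured ex vivo worms were exposed to 10 μM compound. Worm effects were scored by visual examination at time points over a 72 h time-course.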

In series [2] the test system is Schistosoma mansoni. The series can be described thus: Antischistosomal activity against Schistosoma mansoni assessed as induction of parasite mortality after 8 hrs. The arrangement: concentration or dose not given beside the values. The format is functional. The essentials: as §1
Series [3] concerns Schistosoma mansoni. Nature of the series: Antischistosomal activity against Schistosoma mansoni assessed as induction of parasite mortality after 16 hrs. It counts as functional. Also on record: concentration or dose not given beside the values. The essentials:
as §1

Series [4] has as its system Schistosoma mansoni. The series can be described thus: Antischistosomal activity against Schistosoma mansoni assessed as induction of parasite mortality after 24 hrs. The format is functional. The arrangement: concentration or dose not given beside the values. The method in brief: as §1
In series [5] the test system is Schistosoma mansoni. The series can be described thus: Antischistosomal activity against Schistosoma mansoni assessed as induction of parasite mortality after 48 hrs. Also on record: concentration or dose not given beside the values. The format is functional. The method in brief:
as §1

Series [6] relates to Schistosoma mansoni. Nature of the series: Antischistosomal activity against Schistosoma mansoni assessed as induction of parasite mortality after 72 hrs. The format is functional. Also on record: concentration or dose not given beside the values. The essentials:
as §1

The test system of series [7] is Schistosoma mansoni. Nature of the series: Antischistosomal activity against Schistosoma mansoni assessed as induction of parasite sluggish movement after 4 hrs. The format is functional, organism-based. The method in brief:
as §1

The nature of series [8]: Induction of nitric oxide release at 10 uM in presence of Schistosoma mansoni recombinant TGR. The format is functional.
Series [9] can be described thus: Induction of nitric oxide release at 10 uM in presence of Schistosoma mansoni recombinant TGR and NADPH. It counts as functional.
Series [10] can be described thus: Induction of nitric oxide release at 10 uM in presence of cysteine. The format is physicochemical.
For series [11], the target named is T1, Glutathione reductase, mitochondrial (Homo sapiens, UniProt P00390).
T1 sequence (P00390 whole entry): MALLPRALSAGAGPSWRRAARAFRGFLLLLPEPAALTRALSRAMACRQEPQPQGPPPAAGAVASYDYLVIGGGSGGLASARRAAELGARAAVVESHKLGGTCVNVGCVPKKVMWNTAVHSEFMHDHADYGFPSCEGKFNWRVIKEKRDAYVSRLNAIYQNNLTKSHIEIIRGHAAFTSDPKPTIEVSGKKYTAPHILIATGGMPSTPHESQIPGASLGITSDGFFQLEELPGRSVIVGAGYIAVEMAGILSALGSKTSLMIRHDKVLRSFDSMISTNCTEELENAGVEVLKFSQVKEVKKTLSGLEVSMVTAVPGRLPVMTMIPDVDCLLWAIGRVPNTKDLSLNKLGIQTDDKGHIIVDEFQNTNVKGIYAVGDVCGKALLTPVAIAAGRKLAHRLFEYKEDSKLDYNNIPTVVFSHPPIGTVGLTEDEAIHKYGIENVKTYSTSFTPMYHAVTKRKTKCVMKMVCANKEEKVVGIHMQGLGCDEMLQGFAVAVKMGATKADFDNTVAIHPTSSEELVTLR
Nature of the series: Inhibition of human recombinant GR after 15 mins in presence of NADPH.

For series [12], the target named is T2, Thioredoxin reductase 1, cytoplasmic (Rattus norvegicus, UniProt O89049).
T2 sequence (O89049 whole entry): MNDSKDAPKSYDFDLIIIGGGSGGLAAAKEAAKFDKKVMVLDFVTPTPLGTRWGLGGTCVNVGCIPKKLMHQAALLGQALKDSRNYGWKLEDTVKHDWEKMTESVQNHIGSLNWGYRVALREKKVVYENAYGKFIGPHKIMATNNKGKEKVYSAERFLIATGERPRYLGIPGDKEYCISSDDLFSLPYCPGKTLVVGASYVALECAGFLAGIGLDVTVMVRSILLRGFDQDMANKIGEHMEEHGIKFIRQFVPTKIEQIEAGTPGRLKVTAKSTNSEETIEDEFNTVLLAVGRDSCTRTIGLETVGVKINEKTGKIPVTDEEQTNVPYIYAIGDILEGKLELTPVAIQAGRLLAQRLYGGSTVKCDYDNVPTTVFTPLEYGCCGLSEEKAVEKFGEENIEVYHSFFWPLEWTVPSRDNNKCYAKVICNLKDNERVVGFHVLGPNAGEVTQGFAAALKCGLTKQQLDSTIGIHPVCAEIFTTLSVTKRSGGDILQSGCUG
Nature of the series: Inhibition of rat recombinant TrxR1 after 10 mins.

Series [13] is described as follows: Solubility by quantitative nitrogen detection based method.
Series [14] is described as follows: Distribution coefficient, log D of the compound. To be noted: octanol/water.
The test system of series [15] is Caco-2. The series can be described thus: Apparent permeability from apical to basolateral side of human Caco-2 cells.
The test system of series [16] is Caco-2. Nature of the series: Apparent permeability from basolateral to apical side of human Caco-2 cells. In general terms: Caco-2 monolayers are a common model of the intestinal barrier.
Series [17] can be described thus: Metabolic stability in human liver microsomes assessed as compound remaining over 60 mins in presence of NADPH. The format is ADME, Microsome. To be noted: read-out: Stability. For orientation: Microsomes from liver hold many membrane-bound enzymes, among them those of drug oxidation.
The nature of series [18]: Metabolic stability in human liver microsomes assessed as compound remaining over 60 mins in absence of NADPH. It counts as ADME, Microsome. To be noted: read-out: Stability.
Series [19] concerns the target hERG (KCNH2) (Homo sapiens, UniProt Q12809). Nature of the series: Inhibition of human ERG expressed in HEK293 cells at 10 uM by fast patch clamp method. The conditions noted are these: HEK293 cells expressing human ERG. In general terms: In patch-clamp work, channel activity is measured electrically.
The test system of series [20] is Schistosoma mansoni. Nature of the series: Antischistosomal activity against Schistosoma mansoni assessed as parasite killing after 4 hrs. It counts as functional. The method in brief:
as §1

Series [21] has as its system Schistosoma mansoni. Nature of the series: Antischistosomal activity against Schistosoma mansoni assessed as induction of parasite curling after 8 hrs. The format is functional, organism-based. The method in brief: as §1
Series [22] deals with Schistosoma mansoni. The series can be described thus: Antischistosomal activity against Schistosoma mansoni assessed as induction of parasite sluggish movement after 48 hrs. The format is functional, organism-based. The essentials:
as §1

Series [23] is described as follows: Reactivity with cysteine at 0.1 mM in 0.1M phosphate buffer assessed as amount of compound unreacted by HPLC.
Series [24] concerns Schistosoma mansoni. The series can be described thus: Antischistosomal activity against Schistosoma mansoni assessed as induction of parasite sluggish movement after 24 hrs. It counts as functional, organism-based. The essentials:
as §1

hERG (KCNH2), sequence (Q12809 whole entry): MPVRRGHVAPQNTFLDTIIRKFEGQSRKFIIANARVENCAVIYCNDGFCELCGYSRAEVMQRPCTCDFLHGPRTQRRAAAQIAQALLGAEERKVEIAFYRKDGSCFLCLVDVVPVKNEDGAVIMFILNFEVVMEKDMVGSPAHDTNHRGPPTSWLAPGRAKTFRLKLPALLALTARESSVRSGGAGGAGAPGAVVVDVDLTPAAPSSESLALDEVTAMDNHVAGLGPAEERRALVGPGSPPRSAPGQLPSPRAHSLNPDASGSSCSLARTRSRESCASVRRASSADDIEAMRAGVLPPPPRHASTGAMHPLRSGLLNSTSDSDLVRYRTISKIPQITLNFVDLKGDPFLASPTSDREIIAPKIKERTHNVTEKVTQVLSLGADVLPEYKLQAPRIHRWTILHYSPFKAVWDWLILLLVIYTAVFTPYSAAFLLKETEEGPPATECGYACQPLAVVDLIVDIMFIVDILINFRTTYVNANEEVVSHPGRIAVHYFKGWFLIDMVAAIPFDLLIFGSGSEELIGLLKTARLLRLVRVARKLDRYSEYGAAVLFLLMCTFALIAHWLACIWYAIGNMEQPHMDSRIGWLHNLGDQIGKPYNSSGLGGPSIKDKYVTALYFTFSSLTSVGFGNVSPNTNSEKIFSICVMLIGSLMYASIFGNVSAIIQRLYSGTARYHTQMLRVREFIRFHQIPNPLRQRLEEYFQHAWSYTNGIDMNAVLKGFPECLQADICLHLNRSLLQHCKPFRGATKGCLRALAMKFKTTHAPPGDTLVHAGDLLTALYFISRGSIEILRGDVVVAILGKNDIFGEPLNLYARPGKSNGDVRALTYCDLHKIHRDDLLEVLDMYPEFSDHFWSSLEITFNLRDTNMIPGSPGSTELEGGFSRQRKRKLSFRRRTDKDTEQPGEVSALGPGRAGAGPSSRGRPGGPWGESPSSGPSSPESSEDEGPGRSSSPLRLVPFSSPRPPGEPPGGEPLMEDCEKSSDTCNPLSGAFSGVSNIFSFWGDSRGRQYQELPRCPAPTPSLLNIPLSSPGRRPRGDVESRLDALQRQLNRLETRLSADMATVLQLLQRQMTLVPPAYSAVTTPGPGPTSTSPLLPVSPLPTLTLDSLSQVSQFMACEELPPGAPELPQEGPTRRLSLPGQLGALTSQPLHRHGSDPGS

Regarding `N#Cc1c(-c2ccc(Br)cc2)no[n+]1[O-]`, the outcome in [1] was inactive. The Activity was determined as 39% in series [2]; 60% in [3]; 100% in series [4]; 100% in series [5]; 100% in series [6]; 4% in [8]. The Activity in [9] came out at 19%; in series [10], 68%. The outcome in [7] was Active. The IC50 (as a rule, the concentration needed to halve the response being measured) is greater than 50 µM in series [11] and 250 µM in series [12]. In addition, in [13], the concentration in solution (solubility) came to 18.6 µM (≈ 4.95 µg/mL). Besides, the logD (in general, lipophilicity at a set pH, counting ionised and neutral species) in [14] was 3.1. The Papp (commonly the rate of passage across a membrane or cell layer, normalised by area and donor concentration) in [15] stood at 7.9 ×10⁻⁶ cm/s; in [16], 4.8 ×10⁻⁶ cm/s. Further, the figures for the remaining at 1 h in series [17] and in [18] were 10% and 67%, respectively. Further, the inhibition (in general, the percentage by which the read-out fell short of the control) at 10 µM in [19] was determined as 5.5%.
With `N#Cc1c(-c2ccc(F)c(Br)c2)no[n+]1[O-]`, the outcome in series [1] and in series [20] was inactive. Further, the outcome in series [3] and in [21] was Active. Also, the Activity in series [4] came out at 5%; in series [5], 75%; in series [6], 100%; in series [8] it was 2%; in series [9], 19%; in series [10], 69%. In addition, the figures for the IC50 in series [11] and in series [12] were greater than 50 µM and 250 µM, respectively.
As to `Cc1c(-c2ccccc2)no[n+]1[O-]`, the result in series [1], in series [20], in series [2], in series [3], in series [4] and in series [23] was inactive. In series [22], the result was Active. In addition, the Activity in series [6] is 5%; in series [8], less than 1%; in series [9], less than 1%; in [10], 2%. The IC50 was greater than 50 µM in series [11] and greater than 400 µM in [12].
With `O=Cc1c(-c2ccccc2)no[n+]1[O-]`, the result in series [1], in series [20], in [2] and in series [3] was inactive. In addition, in series [24], the outcome was Active. In addition, the Activity in [5] was found to be 3%; in series [6] it was 5%; in series [8], 1%; in series [9], 7%; in series [10] it was 9%. The IC50 in series [11] is 35.2 µM; in series [12] it was less than 12.5 µM.

For the origin of these results see ChEMBL document CHEMBL1155233, “Structure mechanism insights and the role of nitric oxide donation guide the development of oxadiazole-2-oxides as therapeutic agents against schistosomiasis” (J Med Chem, 2009).
